These results are taken from ChEMBL document CHEMBL1649428, “An ABC transporter of Streptococcus pneumoniae involved in susceptibility to vancoresmycin and bacitracin” (2009).

Format in all cases: functional
In assay [1] the test system is Streptococcus pneumoniae. The assay is described as follows: Antimicrobial activity against copY and cyl deficient Streptococcus pneumoniae VarA mutant by agar dilution method.
Assay [2] deals with Streptococcus pneumoniae. The assay is described as follows: Antimicrobial activity against kanamycin-resistant and spr0811-spr0813::aphIII deficient Streptococcus pneumoniae VarG by agar dilution method. In short, it runs like this: (§1)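 Agar dilution MIC against the strain. Vancoresmycin was tested at 0.3 to 0.8 μg/ml in 0.05 μg/ml steps, diluted from a 0.5 mg/ml methanol stock kept at −20°C. Bacitracin was tested at 0.5 to 6 μg/ml in 0.2 μg/ml steps. Pneumococci are routinely grown at 37°C. MIC is the mean of three independent experiments.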

Assay [3] relates to Streptococcus pneumoniae. The assay is described as follows: Antimicrobial activity against Streptococcus pneumoniae R6 transformed with DNA containing spr0813 C1744T mutant gene selected after drug exposure by agar dilution method. In short, it runs like this: as §1
In assay [4] the test system is Streptococcus pneumoniae. The assay is described as follows: Antimicrobial activity against Streptococcus pneumoniae R6 by agar dilution method. In short, it runs like this: as §1
Assay [5] relates to Streptococcus pneumoniae. The experiment in a line: Antimicrobial activity against Streptococcus pneumoniae R6 transformed with DNA containing spr0813 C1744T mutant gene selected after vancoresmycin exposure by agar dilution method. In short, it runs like this:
as §1

The subject of assay [6] is Streptococcus pneumoniae. The assay is described as follows: Antimicrobial activity against Streptococcus pneumoniae R6 transformed with DNA containing spr0813 C1744T::aphIII mutant gene selected after kanamycin exposure by agar dilution method. In short, it runs like this:
as §1

Assay [7] deals with Streptococcus pneumoniae. The assay is described as follows: Antimicrobial activity against Streptococcus pneumoniae VarG transformed with spr0813 C1744T mutant gene by agar dilution method. In short, it runs like this:
as §1

For assay [8], the system named is Streptococcus pneumoniae. The assay is described as follows: Antimicrobial activity against kanamycin-resistant and spr0811-spr0813::aphIII deficient Streptococcus pneumoniae R6 by agar dilution method. In short, it runs like this: as §1
The subject of assay [9] is Streptococcus pneumoniae. The experiment in a line: Antimicrobial activity against copY and cyl deficient Streptococcus pneumoniae VarF mutant by agar dilution method.
For assay [10], the system named is Streptococcus pneumoniae. The assay is described as follows: Antimicrobial activity against copY and cyl deficient Streptococcus pneumoniae VarE mutant by agar dilution method.

In brackets after ≈: the same amount, converted by molar mass. Bridge positions count the residues as written; N and C are the ends. Square brackets hold non-standard residues; d marks the D form. Peptide text beside a SMILES is read from it. * marks the point of attachment. Ileψ(thiazoline)Cys = CC[C@H](C)[C@H](N)C1=N[C@H](C(=O)*)CS1; dOrn = NCCC[C@@H](N)C(=O)O

Turning to `CC[C@H](C)[C@H](N)C1=N[C@H](C(=O)N[C@@H](CC(C)C)C(=O)N[C@H](CCC(=O)O)C(=O)N[C@H](C(=O)N[C@H]2CCCCNC(=O)[C@H](CC(N)=O)NC(=O)[C@@H](CC(=O)O)NC(=O)[C@H](Cc3cnc[nH]3)NC(=O)[C@@H](Cc3ccccc3)NC(=O)[C@H]([C@@H](C)CC)NC(=O)[C@@H](CCCN)NC2=O)[C@@H](C)CC)CS1` [BACITRACIN] ({Ileψ(thiazoline)Cys}-L[dE]IK[dOrn]I[dF]H[dD]N; lactam 4-C), the MIC against Streptococcus pneumoniae [1] was determined as 5.2 µg/mL (≈ 3.65 µM); in the assay with Streptococcus pneumoniae [2], 1 µg/mL (≈ 0.703 µM); against Streptococcus pneumoniae [3], 1 µg/mL (≈ 0.703 µM); in the assay with Streptococcus pneumoniae [4] it was 4.8 µg/mL (≈ 3.37 µM); in the assay with Streptococcus pneumoniae [5], 1 µg/mL (≈ 0.703 µM); in the assay on Streptococcus pneumoniae [6], 1 µg/mL (≈ 0.703 µM). The MIC against Streptococcus pneumoniae [7] is 1 µg/mL (≈ 0.703 µM); against Streptococcus pneumoniae [8] it was 1 µg/mL (≈ 0.703 µM); against Streptococcus pneumoniae [9], 5.2 µg/mL (≈ 3.65 µM); in the assay on Streptococcus pneumoniae [10], 5.2 µg/mL (≈ 3.65 µM).
Turning to `C/C(=C\CC(O)CC(O)CCC(C)C(O)C(C)C(O)CCCC(O)C(C)C(O)/C(C)=C/C(C)C(=O)/C(C)=C/C(O)C(O)CC(O)CC(OC1OC(C)C(O)C(N)C1O)C(C)CCC(O)CC(O)CCC(C)C(O)C(C)C(O)C(C)C)C(=O)C1=C(O)/C(=C/C(C)C)N(C)C1=O` (centres undefined) [VANCORESMYCIN], the MIC was determined as 0.7 µg/mL (≈ 0.521 µM) against Streptococcus pneumoniae [1]; 0.4 µg/mL (≈ 0.298 µM) against Streptococcus pneumoniae [2]; 0.5 µg/mL (≈ 0.372 µM) against Streptococcus pneumoniae [3]; 0.4 µg/mL (≈ 0.298 µM) with Streptococcus pneumoniae [4]; 0.5 µg/mL (≈ 0.372 µM) against Streptococcus pneumoniae [6]; 0.5 µg/mL (≈ 0.372 µM) against Streptococcus pneumoniae [7]. For the same compound, the MIC in the assay on Streptococcus pneumoniae [8] stood at 0.4 µg/mL (≈ 0.298 µM); in the assay on Streptococcus pneumoniae [9], 0.65 µg/mL (≈ 0.484 µM); against Streptococcus pneumoniae [10], 0.7 µg/mL (≈ 0.521 µM).
